ChEMBL document CHEMBL1772983, “Bioactive sesqui- and diterpenoids from the Argentine liverwort Porella chilensis” (2011)
The source made the active and inactive calls. No cut-off for these calls is given here.

Key:
Pseudomonas aeruginosa [1] = test: Inhibition of Pseudomonas aeruginosa ATCC 27853 biofilm formation at 5 ug/ml after 24 hrs using crystal violet staining by spectrophotometry analysis; assay type: functional; details: ATCC 27853, 24 h
Outline: (§1)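 ATCC 27853 culture diluted to 10% (v/v) in LB and dosed from DMSO–water (1:1) stocks of 1 or 0.1 mg/mL (10 µL into 190 µL), 8 replicates, vehicle control. After 24 h at 37 °C, liquid discarded and wells washed three times with PBS. Stained with 0.1% crystal violet for 20 min, rinsed with water, dye eluted with absolute EtOH, A540 read. Mean ± SD, Student's t-test.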

Pseudomonas aeruginosa [2] = test: Antibacterial activity against Pseudomonas aeruginosa ATCC 27853 assessed as growth inhibition at 5 ug/ml by microplate assay; assay type: functional
Outline: (§2)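 Overnight P. aeruginosa ATCC 27853 culture diluted to 10% (v/v) in LB medium. 190 µL of culture plus 10 µL of 1 or 0.1 mg/mL stock in DMSO–water (1:1), giving 50 or 5 µg/mL. 8 replicates; vehicle-only negative control. Incubated 37 °C, 24 h; growth read as OD600. Mean ± SD, Student's t-test, p ≤ 0.05.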

Pseudomonas aeruginosa [3] = test: Antibacterial activity against Pseudomonas aeruginosa ATCC 27853 assessed as increase in bacterial growth at 5 to 50 ug/ml by microplate assay; assay type: functional, organism-based; outline: as §2
Pseudomonas aeruginosa [4] = test: Inhibition of quorum sensing activity in Pseudomonas aeruginosa ATCC 27853 assessed as N-acylhomoserin lactones production at 5 to 50 ug/ml after 24 hrs by measuring beta-galactosidase activity by spectrophotometry
Pseudomonas aeruginosa [5] = test: Antibacterial activity against Pseudomonas aeruginosa ATCC 27853 assessed as growth inhibition at 5 to 50 ug/ml after 24 hrs by microplate assay; assay type: functional, organism-based; outline: as §2
Pseudomonas aeruginosa [6] = test: Inhibition of Pseudomonas aeruginosa ATCC 27853 biofilm formation at 5 to 50 ug/ml after 24 hrs using crystal violet staining by spectrophotometry analysis; assay type: functional, organism-based; outline: as §1
Pseudomonas aeruginosa [7] = test: Induction of Pseudomonas aeruginosa ATCC 27853 biofilm formation at 0.6 uM after 24 hrs using crystal violet staining by spectrophotometry analysis; assay type: functional, organism-based
Pseudomonas aeruginosa [8] = test: Inhibition of Pseudomonas aeruginosa ATCC 27853 biofilm formation at 16.4 uM after 24 hrs using crystal violet staining by spectrophotometry analysis relative to control; assay type: functional; details: ATCC 27853, 24 h; outline: as §1
Pseudomonas aeruginosa [9] = test: Inhibition of Pseudomonas aeruginosa ATCC 27853 biofilm formation at 5 ug/ml after 24 hrs using crystal violet staining by spectrophotometry analysis relative to control; assay type: functional; outline: as §1
Pseudomonas aeruginosa [10] = test: Inhibition of quorum sensing activity in Pseudomonas aeruginosa ATCC 27853 assessed as N-acylhomoserin lactones production at 16.4 uM after 24 hrs by measuring beta-galactosidase activity by spectrophotometry; set-up: scale not given: the % may be the effect or the level left
Pseudomonas aeruginosa [11] = test: Inhibition of Pseudomonas aeruginosa ATCC 27853 biofilm formation at 50 ug/ml after 24 hrs using crystal violet staining by spectrophotometry analysis relative to control; details: ATCC 27853, 24 h
Pseudomonas aeruginosa [12] = test: Antibacterial activity against Pseudomonas aeruginosa ATCC 27853 assessed as growth inhibition at 5 ug/ml after 24 hrs by microplate assay relative to control; assay type: functional; details: ATCC 27853, 24 h, read-out: GI; outline: as §2
Pseudomonas aeruginosa [13] = test: Induction of Pseudomonas aeruginosa ATCC 27853 biofilm formation at 50 ug/ml after 24 hrs using crystal violet staining by spectrophotometry analysis relative to control; assay type: functional; outline: as §1
Pseudomonas aeruginosa [14] = test: Induction of quorum sensing in Pseudomonas aeruginosa ATCC 27853 assessed as N-acylhomoserin lactones production at 50 ug/ml after 24 hrs by measuring beta-galactosidase activity by spectrophotometry
Pseudomonas aeruginosa [15] = test: Inhibition of quorum sensing activity in Pseudomonas aeruginosa ATCC 27853 assessed as N-acylhomoserin lactones production at 5 ug/ml after 24 hrs by measuring beta-galactosidase activity by spectrophotometry
Pseudomonas aeruginosa [16] = test: Inhibition of quorum sensing activity in Pseudomonas aeruginosa ATCC 27853 assessed as N-acylhomoserin lactones production at 5 ug/ml after 24 hrs by measuring beta-galactosidase activity by spectrophotometry relative to control; set-up: scale not given: the % may be the effect or the level left
Pseudomonas aeruginosa [17] = test: Antibacterial activity against Pseudomonas aeruginosa ATCC 27853 assessed as growth inhibition by microplate assay; assay type: functional, organism-based; outline: as §2
Pseudomonas aeruginosa [18] = test: Antibacterial activity against Pseudomonas aeruginosa ATCC 27853 assessed as growth inhibition at 50 ug/ml by microplate assay relative to control; assay type: functional; details: read-out: GI; outline: as §2
Pseudomonas aeruginosa [19] = test: Antibacterial activity against Pseudomonas aeruginosa ATCC 27853 assessed as increase in bacterial growth at 50 ug/ml by microplate assay relative to control; assay type: functional; outline: as §2

Work on `O=C(O)c1cn(C2CC2)c2cc(N3CCNCC3)c(F)cc2c1=O` [CIPROFLOXACIN] yielded an inhibition at 5 µg/mL (Pseudomonas aeruginosa [1]) of 51% and an inhibition of growth at 5 µg/mL (Pseudomonas aeruginosa [2]; read-out: GI) of 73%.

For `C=CC1(O)CC[C@@]2(C)[C@H](C)CC[C@@]2(C)[C@@H]1C` (stereo not given in full), the Activity (Pseudomonas aeruginosa [3]) was “Active”, the inhibition (Pseudomonas aeruginosa [4]) was “Active” and the “growth inhibition (GI)” value (Pseudomonas aeruginosa [5]) was “Active”. The inhibition (Pseudomonas aeruginosa [6]) was “Active” and the biofilm induction (Pseudomonas aeruginosa [7]) was “inactive”.

With `C=C1CC[C@H]2[C@@H]([C@@H]3[C@@H]1CC[C@@]3(C)O)C2(C)C` the inhibition at 16.4 µM (Pseudomonas aeruginosa [8]) was 41%, the “growth inhibition (GI)” value (Pseudomonas aeruginosa [2]) was “Active” and the inhibition (Pseudomonas aeruginosa [4]) was 33%. The inhibition (Pseudomonas aeruginosa [9]) was “Active”, the inhibition (Pseudomonas aeruginosa [6]) was “Active” and the Activity (Pseudomonas aeruginosa [10]) was 33%. For the same molecule, the biofilm induction (Pseudomonas aeruginosa [7]) was “inactive”.

With `CC(=O)OC[C@@]12Cc3occc3C(=O)[C@]1(C)CC[C@H]2C` [NORPINGUISONE ACETATE] the Activity (Pseudomonas aeruginosa [3]) was “Active”, the inhibition at 5 µg/mL (Pseudomonas aeruginosa [9]; ATCC 27853, 24 h) was 20% and the biofilm induction (Pseudomonas aeruginosa [7]) was “inactive”. For the same molecule, the inhibition at 50 µg/mL (Pseudomonas aeruginosa [11]) was 27%.

In the case of `COC(=O)[C@@]12Cc3occc3C(=O)[C@]1(C)CC[C@H]2C`, the Activity (Pseudomonas aeruginosa [3]) is reported as “Active”, the inhibition (Pseudomonas aeruginosa [4]) is reported as “inactive” and the “growth inhibition (GI)” value (Pseudomonas aeruginosa [5]) is reported as “inactive”. For the same molecule, the biofilm induction (Pseudomonas aeruginosa [7]) was “inactive”.

With `CC1(C)[C@@H]2[C@@H]3[C@H](CC[C@@]3(C)O)[C@@](C)(O)CC[C@@H]21` the inhibition at 16.4 µM (Pseudomonas aeruginosa [8]) was 37%, the inhibition (Pseudomonas aeruginosa [4]) was 80% and the inhibition (Pseudomonas aeruginosa [6]) was “Active”. The biofilm induction (Pseudomonas aeruginosa [7]) was “inactive” and the inhibition of growth at 5 µg/mL (Pseudomonas aeruginosa [12]) was 24%.

`CC(C)[C@H]1CC[C@]2(C)CC3=C(C(=O)C[C@@]3(C)O)[C@@H](C)CC[C@@H]12` was tested, and the Activity (Pseudomonas aeruginosa [13]) was 93%, the biofilm induction (Pseudomonas aeruginosa [7]) was “inactive” and the Activity (Pseudomonas aeruginosa [14]) was “Active”.

In the case of `C[C@@H]1CC[C@@]2(C)C(=O)c3ccoc3C[C@@]12C`, the Activity (Pseudomonas aeruginosa [3]) is reported as “Active”, the inhibition (Pseudomonas aeruginosa [4]) is reported as “Active” and the “growth inhibition (GI)” value (Pseudomonas aeruginosa [5]) is reported as “Active”. For the same molecule, the inhibition (Pseudomonas aeruginosa [6]) was “Active” and the biofilm induction (Pseudomonas aeruginosa [7]) was “inactive”.

`CC[C@H]1OC(=O)[C@H](C)[C@@H](O[C@H]2C[C@@](C)(OC)[C@@H](O)[C@H](C)O2)[C@H](C)[C@@H](O[C@@H]2O[C@H](C)C[C@H](N(C)C)[C@H]2O)[C@](C)(O)C[C@@H](C)CN(C)[C@H](C)[C@@H](O)[C@]1(C)O` was tested, and the “growth inhibition (GI)” value (Pseudomonas aeruginosa [2]) was “inactive”, the inhibition (Pseudomonas aeruginosa [15]) was 76% and the Activity (Pseudomonas aeruginosa [16]) was 76%.

In the case of `CC(C)[C@H]1CC[C@]2(C)C[C@]3(O)C(=CC(=O)[C@H]3C)[C@@H](C)CC[C@@H]12` [ANADENSIN], the “growth inhibition (GI)” value (Pseudomonas aeruginosa [17]) is reported as “Dose-dependent effect”, the inhibition at 16.4 µM (Pseudomonas aeruginosa [8]) is reported as 47% and the inhibition of growth at 50 µg/mL (Pseudomonas aeruginosa [18]) is reported as 16%. The inhibition (Pseudomonas aeruginosa [4]) was “Active”, the “growth inhibition (GI)” value (Pseudomonas aeruginosa [5]) was “Active” and the inhibition (Pseudomonas aeruginosa [6]) was “Active”. The biofilm induction (Pseudomonas aeruginosa [7]) was “inactive”.

`CC1=CC(=O)[C@@H]2[C@@H](C)CC[C@H]3[C@@H](C(C)C)CC[C@]3(C)C[C@@]12O` was tested, and the “growth inhibition (GI)” value (Pseudomonas aeruginosa [17]) was “Dose-dependent effect”, the Activity (Pseudomonas aeruginosa [13]) was 95% and the biofilm induction (Pseudomonas aeruginosa [7]) was “inactive”. For the same molecule, the Activity (Pseudomonas aeruginosa [19]) was 15% and the Activity (Pseudomonas aeruginosa [14]) was “Active”.

With `CC1=C2C[C@@]3(C)CC[C@H](C(C)C)[C@@H]3CC[C@H](C)[C@]2(O)CC1=O` [FUSICOAURITONE] the “growth inhibition (GI)” value (Pseudomonas aeruginosa [17]) was “Dose-dependent effect”, the inhibition of growth at 50 µg/mL (Pseudomonas aeruginosa [18]) was 25% and the Activity (Pseudomonas aeruginosa [13]) was 105%. The biofilm induction (Pseudomonas aeruginosa [7]) was “inactive” and the Activity (Pseudomonas aeruginosa [14]) was “Active”.
